The values that follow come from ChEMBL document CHEMBL4680142, “Thiazolidine-2,4-dione-based irreversible allosteric IKK-β kinase inhibitors: Optimization into in vivo active anti-inflammatory agents” (Eur J Med Chem, 2020).

Active and inactive are the calls of the source. No cut-off for these calls is given here.

Data set [1] has as its target T1, Inhibitor of nuclear factor kappa-B kinase subunit beta (Homo sapiens, UniProt O14920).
T1 sequence (O14920 whole entry): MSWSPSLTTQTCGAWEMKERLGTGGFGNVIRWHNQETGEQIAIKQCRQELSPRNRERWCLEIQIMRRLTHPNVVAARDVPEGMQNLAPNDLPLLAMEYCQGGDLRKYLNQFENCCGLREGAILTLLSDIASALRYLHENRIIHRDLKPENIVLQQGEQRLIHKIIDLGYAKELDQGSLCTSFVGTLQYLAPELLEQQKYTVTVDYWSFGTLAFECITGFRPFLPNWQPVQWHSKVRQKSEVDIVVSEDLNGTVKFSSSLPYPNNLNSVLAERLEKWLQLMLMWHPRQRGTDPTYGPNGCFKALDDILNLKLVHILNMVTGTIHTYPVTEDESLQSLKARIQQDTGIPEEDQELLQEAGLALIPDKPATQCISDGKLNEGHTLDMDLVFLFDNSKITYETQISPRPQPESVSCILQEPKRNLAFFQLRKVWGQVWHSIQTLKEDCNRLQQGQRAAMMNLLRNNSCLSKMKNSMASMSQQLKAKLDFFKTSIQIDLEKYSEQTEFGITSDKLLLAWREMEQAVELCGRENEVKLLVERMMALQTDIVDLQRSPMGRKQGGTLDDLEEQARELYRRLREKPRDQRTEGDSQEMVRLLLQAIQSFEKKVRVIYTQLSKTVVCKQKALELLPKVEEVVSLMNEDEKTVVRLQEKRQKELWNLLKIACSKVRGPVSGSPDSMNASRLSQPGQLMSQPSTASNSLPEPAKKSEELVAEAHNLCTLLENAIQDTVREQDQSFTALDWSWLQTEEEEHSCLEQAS
The data set is described as follows: Allosteric inhibition of IKKbeta (unknown origin) using 5FAM-GRHDSGLDSMK-NH2 as substrate pretreated for 10 mins followed measured after 2 hrs by TR-FRET assay. In short, it runs like this: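 Enzyme: 0.5 µg/mL IKK2, in 10 mM Tris-HCl pH 7.2, 10 mM MgCl2, 0.05% NaN3, 1 mM DTT, 0.01% Tween-20. Compound at 10 µM pre-incubated 10 min, then 1 µM 5-FAM IκBα peptide and 3 µM ATP added. Reaction 2 h at room temperature. IMAP binding reagent/terbium detection mix added 15 h before reading. TR-FRET read with 340 nm excitation, emission 495/520 nm. Percent inhibition or IC50 derived.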

For data set [2], the system named is RAW264.7. The data set is described as follows: Antiinflammatory activity against mouse RAW264.7 cells assessed as reduction in LPS-induced IL-6 level incubated for 1 hr followed by LPS stimulation and measured after 24 hrs by ELISA. The data set is classed as functional, cell-based. In short, it runs like this: (§1)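 RAW 264.7 cells (DMEM, 10% FBS, 37 °C, 5% CO2) plated at 2×10^5 cells/mL and left overnight. Compounds (0.1, 1, 10 µM) or NS-398 given for 1 h, then LPS 10 ng/mL for 24 h. Culture medium assayed by ELISA: competitive colorimetric for PGE2/TNF-α, mouse DuoSet for TNF-α/IL-6. IC50 is the concentration lowering the mediator to 50%.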

Data set [3] relates to RAW264.7. The experiment in a line: Antiinflammatory activity against mouse RAW264.7 cells assessed as reduction in LPS-induced PGE2 production at 0.1 to 1 uM incubated for 1 hr followed by LPS stimulation and measured after 24 hrs by ELISA. The conditions noted are these: dose 0.1-1 µM, time 25.0 hrs. It is filed as functional, cell-based. In short, it runs like this:
as §1

The subject of data set [4] is RAW264.7. The experiment in a line: Cytotoxicity against mouse RAW264.7 cells assessed as reduction in cell viability incubated for 24 hrs in presence of LPS by MTT assay. It is filed as cell-based. The conditions noted are these: RAW264.7, 24 h. In short, it runs like this: (§2)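 MTT viability in RAW 264.7 cells seeded at 1×10^5 cells/mL and incubated overnight. Compounds added with or without LPS (1 µg/mL) for 24 h. MTT for 4 h at 37 °C, formazan dissolved in DMSO, absorbance read at 540 nm. IC80 is the concentration reducing viability to 80% with LPS.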

Data set [5] deals with RAW264.7. The experiment in a line: Antiinflammatory activity against mouse RAW264.7 cells assessed as reduction in LPS-induced NO level incubated for 1 hr followed by LPS stimulation and measured after 24 hrs by Griess reagent based assay. The data set is classed as functional, cell-based. In short, it runs like this:
(§3)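 RAW 264.7 cells in 24-well plates received compounds (0.1, 1, 10 µM) or L-NIL 40 µM positive control, then LPS 1 µg/mL for 24 h. Nitrite in the medium measured by Griess reaction as an NO surrogate. Values referenced to levels before and after LPS stimulation.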

In data set [6] the test system is RAW264.7. The data set is described as follows: Antiinflammatory activity against mouse RAW264.7 cells assessed as reduction in LPS-induced TNF-alpha level incubated for 1 hr followed by LPS stimulation and measured after 24 hrs by ELISA. It is filed as functional, cell-based. In short, it runs like this:
as §1

Data set [7] has as its system RAW264.7. The data set is described as follows: Antiinflammatory activity against mouse RAW264.7 cells assessed as reduction in LPS-induced PGE2 level incubated for 1 hr followed by LPS stimulation and measured after 24 hrs by ELISA. It is filed as functional, cell-based. In short, it runs like this:
as §1

A short description of data set [8]: Effect on NO production in non-stimulated mouse RAW264.7 cells at 10 uM after 24 hrs by Griess reagent based assay. The conditions noted are these: raw264.7, 24 h.
The subject of data set [9] is RAW264.7. The data set is described as follows: Cytotoxicity against mouse RAW264.7 cells assessed as reduction in cell viability at 6 uM incubated for 24 hrs by MTT assay. The data set is classed as cell-based. The conditions noted are these: raw264.7, 24 h. In short, it runs like this:
as §2

Data set [10] concerns RAW264.7. The data set is described as follows: Antiinflammatory activity against mouse RAW264.7 cells assessed as reduction in LPS-induced PGE2 production at 10 uM incubated for 1 hr followed by LPS stimulation and measured after 24 hrs by ELISA (reference value: 33.64 ng/ml). It is filed as functional. In short, it runs like this: as §1
Data set [11] deals with RAW264.7. The data set is described as follows: Antiinflammatory activity against mouse RAW264.7 cells assessed as reduction in LPS-induced TNF-alpha level at 10 uM incubated for 1 hr followed by LPS stimulation and measured after 24 hrs by ELISA relative to control. It is filed as functional. The conditions noted are these: time 25 hrs. In short, it runs like this: as §1

Data set [12] can be described thus: Cytotoxicity against non-stimulated mouse RAW264.7 cells upto 10 uM after 24 hrs by MTT assay. The conditions noted are these: raw264.7, 24 h.
Data set [13] has as its system RAW264.7. The experiment in a line: Antiinflammatory activity against mouse RAW264.7 cells assessed as reduction in LPS-induced NO level at 40 uM incubated for 1 hr followed by LPS stimulation and measured after 24 hrs by Griess reagent based assay. The data set is classed as functional, cell-based. In short, it runs like this:
as §3

Data set [14] deals with RAW264.7. The experiment in a line: Antiinflammatory activity against mouse RAW264.7 cells assessed as reduction in LPS-induced TNF-alpha level at 0.1 to 1 uM incubated for 1 hr followed by LPS stimulation and measured after 24 hrs by ELISA. It is filed as functional, cell-based. To be noted: dose 0.1-1 µM, time 25.0 hrs. In short, it runs like this:
as §1

The test system of data set [15] is RAW264.7. The data set is described as follows: Antiinflammatory activity against mouse RAW264.7 cells assessed as reduction in LPS-induced PGE2 production at […] incubated for 1 hr followed by LPS stimulation and measured after 24 hrs by ELISA (reference value: 33.64 ng/ml). The conditions noted are these: time 25 hrs. It is filed as functional.

With `CN1CCN(CCCCCOc2ccc(N3C(=O)S/C(=C\c4ccc(Oc5ccc(F)cc5)cc4)C3=O)cc2)CC1`, the IC50 in data set [1] was 0.6 µM.
The same measure, in the same setting: then `COc1ccc(Oc2ccc(/C=C3\SC(=O)N(c4ccc(OCCCCCN5CCN(C)CC5)cc4)C3=O)cc2)cc1`, with 0.7 µM; and `CC(=O)Nc1ccc(Oc2ccc(/C=C3\SC(=O)N(c4ccc(OCCCCCN5CCN(C)CC5)cc4)C3=O)cc2)cc1`, with 1.71 µM.
Still for that read-out and setting: for `CN1CCN(CCCCCOc2ccc(N3C(=O)S/C(=C\c4ccc(Oc5ccc(Br)cc5)cc4)C3=O)cc2)CC1` the value was 0.43 µM.
For `CN1CCN(CCCCCOc2cccc(N3C(=O)S/C(=C\c4ccc(Oc5ccc(Cl)cc5)cc4)C3=O)c2)CC1`, the IC50 in the data set with RAW264.7 [2] is over 10 µM; in the data set on RAW264.7 [5], over 10 µM; with RAW264.7 [6] it was over 10 µM; in the data set with RAW264.7 [7], 8.52 µM; in data set [1] it was 2.61 µM. Moreover, in the data set on RAW264.7 [3], the result was inactive. Besides, the IC80 in the data set on RAW264.7 [4] was over 10 µM. The Activity result is “Non-Toxic” in [8], “Non-Toxic” in the data set with RAW264.7 [9], 13.87 ng/mL in the data set with RAW264.7 [10] (time 25 hrs) and “Non-Toxic” in [12]. Moreover, in the data set with RAW264.7 [11], the inhibition at 10 µM turned out to be 44%.
Regarding `CN1CCN(CCCCCOc2cccc(N3C(=O)S/C(=C\c4ccc(Oc5ccc(C#N)cc5)cc4)C3=O)c2)CC1`, the IC50 in [1] was determined as 0.84 µM.
Take `CC(=N)NCCCC[C@H](N)C(=O)O`: the outcome with RAW264.7 [13] was Active.
In the case of `CN1CCN(CCCCCOc2ccc(N3C(=O)S/C(=C\c4ccc(Oc5ccc(Cl)cc5)cc4)C3=O)cc2)CC1`, the IC50 in data set [1] came out at 0.7 µM.
Take `CN1CCN(CCCOc2ccc(N3C(=O)S/C(=C\c4ccc(Oc5ccc(F)cc5)cc4)C3=O)cc2)CC1`: the IC50 in data set [1] was determined as 0.67 µM.
The same measure, in the same setting: then `CN1CCN(CCCCCOc2cccc(N3C(=O)S/C(=C\c4ccc(Oc5ccc(Br)cc5)cc4)C3=O)c2)CC1`, with 2.67 µM.
As for `CN1CCN(CCCCCOc2cccc(N3C(=O)S/C(=C\c4ccc(Oc5ccc(F)cc5)cc4)C3=O)c2)CC1`, the IC50 was over 10 µM with RAW264.7 [2]; over 10 µM in the data set with RAW264.7 [5]; 7.87 µM with RAW264.7 [6]; over 10 µM in the data set with RAW264.7 [7]; 6.06 µM in data set [1]. Besides, the result in the data set on RAW264.7 [3] and in the data set on RAW264.7 [10] (time 25.0 hrs) was inactive. Further, in the data set on RAW264.7 [4], the IC80 stood at 4.43 µM. The Activity result (in [8]; in the data set on RAW264.7 [9]; in [12]) was “Non-Toxic” throughout. Also, the inhibition result in the data set with RAW264.7 [14] was “inactive”. Also, in the data set on RAW264.7 [11], the inhibition at 10 µM was determined as 71%.
As for `CN1CCN(CCCCCOc2ccc(N3C(=O)S/C(=C\c4ccc(Oc5ccc(N)cc5)cc4)C3=O)cc2)CC1`, the IC50 in data set [1] came to 2.61 µM.
On the same count and under the same terms, for `COc1ccc(Oc2ccc(/C=C3\SC(=O)N(c4cccc(OCCCCCN5CCN(C)CC5)c4)C3=O)cc2)cc1` the value was 2.43 µM.
`CN1CCN(CCCCCOc2cccc(N3C(=O)S/C(=C\c4ccc(Oc5ccc(N)cc5)cc4)C3=O)c2)CC1`: the IC50 in data set [1] turned out to be 8.07 µM.
Take `Cc1ccc(Oc2ccc(/C=C3\SC(=O)N(c4cccc(OCCCCCN5CCN(C)CC5)c4)C3=O)cc2)cc1`: the IC50 in [1] amounted to 2.73 µM.
Consider `CS(=O)(=O)Nc1ccc([N+](=O)[O-])cc1OC1CCCCC1` [NS-398], for which the Activity in the data set with RAW264.7 [15] is 12.02 ng/mL.
With `Cc1ccc(Oc2ccc(/C=C3\SC(=O)N(c4ccc(OCCCCCN5CCN(C)CC5)cc4)C3=O)cc2)cc1`, in data set [1], the IC50 worked out at 0.87 µM.
